From ChEMBL document CHEMBL3751804, “Carbazole-containing sulfonamides and sulfamides: Discovery of cryptochrome modulators as antidiabetic agents” (Bioorg Med Chem Lett, 2016)

Target: T1, Period circadian protein homolog 2 (Homo sapiens) (UniProt O15055)
T1 sequence (whole entry): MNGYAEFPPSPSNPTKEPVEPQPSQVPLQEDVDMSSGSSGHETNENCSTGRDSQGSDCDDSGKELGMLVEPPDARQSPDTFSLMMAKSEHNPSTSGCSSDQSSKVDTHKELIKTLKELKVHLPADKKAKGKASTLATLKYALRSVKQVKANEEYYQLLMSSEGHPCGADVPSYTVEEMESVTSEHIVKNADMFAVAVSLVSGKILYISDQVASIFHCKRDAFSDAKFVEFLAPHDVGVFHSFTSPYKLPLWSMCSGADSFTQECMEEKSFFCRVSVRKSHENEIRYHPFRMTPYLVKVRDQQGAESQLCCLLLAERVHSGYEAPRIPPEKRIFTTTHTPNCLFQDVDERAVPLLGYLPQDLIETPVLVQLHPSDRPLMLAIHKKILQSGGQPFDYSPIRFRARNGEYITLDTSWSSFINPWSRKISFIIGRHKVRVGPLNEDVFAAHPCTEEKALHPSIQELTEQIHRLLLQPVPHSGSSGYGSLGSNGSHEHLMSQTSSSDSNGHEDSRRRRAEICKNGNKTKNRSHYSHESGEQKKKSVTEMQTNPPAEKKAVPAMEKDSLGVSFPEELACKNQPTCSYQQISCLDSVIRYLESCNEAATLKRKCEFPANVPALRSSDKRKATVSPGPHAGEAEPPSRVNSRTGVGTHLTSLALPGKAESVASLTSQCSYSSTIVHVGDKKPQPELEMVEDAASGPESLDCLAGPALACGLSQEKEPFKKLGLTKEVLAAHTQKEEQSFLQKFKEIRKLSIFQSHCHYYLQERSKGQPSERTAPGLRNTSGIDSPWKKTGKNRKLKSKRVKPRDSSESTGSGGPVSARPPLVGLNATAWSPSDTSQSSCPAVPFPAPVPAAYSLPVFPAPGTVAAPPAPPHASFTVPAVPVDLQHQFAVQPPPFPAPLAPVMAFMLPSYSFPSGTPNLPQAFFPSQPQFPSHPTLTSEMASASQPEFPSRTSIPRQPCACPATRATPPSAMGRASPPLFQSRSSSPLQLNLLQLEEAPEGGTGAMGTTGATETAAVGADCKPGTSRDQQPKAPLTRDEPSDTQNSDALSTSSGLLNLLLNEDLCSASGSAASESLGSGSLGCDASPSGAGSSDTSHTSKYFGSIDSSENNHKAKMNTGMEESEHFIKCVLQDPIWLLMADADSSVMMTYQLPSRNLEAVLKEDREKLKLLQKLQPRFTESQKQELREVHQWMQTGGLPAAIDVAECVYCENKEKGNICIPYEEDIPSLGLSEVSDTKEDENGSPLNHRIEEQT
Assay: Reduction of amplitude effect of PER2 in human U2OS cells harboring Per2-dLuc luciferase reporter gene assessed as effects on circadian rhythms
Assay type: cell-based
Settings: not given; call rule not given here
Procedure, shortened: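 Human osteosarcoma U2OS cells carrying a Per2-dLuc luciferase reporter, treated continuously; circadian luminescence rhythm amplitude followed. 8-point threefold dilution series; EC50 taken as concentration giving 50% of the compound's own maximal response (titrations without plateau give no EC50).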

| SMILES | Activity |
| --- | --- |
| CS(=O)(=O)N(CC(O)Cn1c2ccccc2c2ccccc21)c1ccccc1F (stereo unspecified) | Dose-dependent effect |
| CS(=O)(=O)N(CC(O)Cn1c2ccccc2c2ccccc21)c1ccccc1 (stereo unspecified) | Dose-dependent effect |
| O=S1(=O)COCCN1CC(O)Cn1c2ccccc2c2ccccc21 (stereo unspecified) | Dose-dependent effect |
| COCCS(=O)(=O)N(Cc1ccco1)CC(O)Cn1c2ccccc2c2ccccc21 (stereo unspecified) | Dose-dependent effect |
| O=S(=O)(C1CCCCC1)N(Cc1ccco1)CC(O)Cn1c2ccccc2c2ccccc21 (stereo unspecified) | Dose-dependent effect |
| O=S(=O)(C1CC1)N(Cc1ccco1)CC(O)Cn1c2ccccc2c2ccccc21 (stereo unspecified) | Dose-dependent effect |
| O=S(=O)(c1ccccc1)N(Cc1ccco1)CC(O)Cn1c2ccccc2c2ccccc21 (stereo unspecified) | Dose-dependent effect |
| O=S1(=O)NCCCN1CC(O)Cn1c2ccccc2c2ccccc21 (stereo unspecified) | Dose-dependent effect |
| CC(C)CS(=O)(=O)N(Cc1ccco1)CC(O)Cn1c2ccccc2c2ccccc21 (stereo unspecified) | Dose-dependent effect |
| O=S1(=O)CCN1CC(O)Cn1c2ccccc2c2ccccc21 (stereo unspecified) | Dose-dependent effect |
| CCS(=O)(=O)N(Cc1ccco1)CC(O)Cn1c2ccccc2c2ccccc21 (stereo unspecified) | Dose-dependent effect |
| CS(=O)(=O)N(CC(O)Cn1c2ccccc2c2ccccc21)C1CCC(F)(F)CC1 (stereo unspecified) | Dose-dependent effect |
| O=S1(=O)CCCN1CC(O)Cn1c2ccccc2c2ccccc21 (stereo unspecified) | Dose-dependent effect |
| CS(=O)(=O)N(CC(O)Cn1c2ccccc2c2ccccc21)c1ccc(F)cc1 (stereo unspecified) | Dose-dependent effect |
| CCCS(=O)(=O)N(Cc1ccco1)CC(O)Cn1c2ccccc2c2ccccc21 (stereo unspecified) | Dose-dependent effect |
| CC(C)S(=O)(=O)N(Cc1ccco1)CC(O)Cn1c2ccccc2c2ccccc21 (stereo unspecified) | Dose-dependent effect |
| O=S(=O)(C1CCOC1)N(Cc1ccco1)CC(O)Cn1c2ccccc2c2ccccc21 (stereo unspecified) | Dose-dependent effect |
| CCCCS(=O)(=O)N(Cc1ccco1)CC(O)Cn1c2ccccc2c2ccccc21 (stereo unspecified) | Dose-dependent effect |
| O=S1(=O)NCCN1CC(O)Cn1c2ccccc2c2ccccc21 (stereo unspecified) | Dose-dependent effect |
| O=S(=O)(Cc1ccccc1)N(Cc1ccco1)CC(O)Cn1c2ccccc2c2ccccc21 (stereo unspecified) | Dose-dependent effect |
| CN1CCN(CC(O)Cn2c3ccccc3c3ccccc32)S1(=O)=O (stereo unspecified) | Dose-dependent effect |
| O=S1(=O)CCCCN1CC(O)Cn1c2ccccc2c2ccccc21 (stereo unspecified) | Dose-dependent effect |
| CN1CCCN(CC(O)Cn2c3ccccc3c3ccccc32)S1(=O)=O (stereo unspecified) | Dose-dependent effect |
| CS(=O)(=O)N(CC(O)Cn1c2ccccc2c2ccccc21)c1cccc(F)c1 (stereo unspecified) | Dose-dependent effect |

More lines, now with the values ahead:

| Activity | SMILES |
| --- | --- |
| Dose-dependent effect | CCN(CC(O)Cn1c2ccccc2c2ccccc21)S(C)(=O)=O (stereo unspecified) |
| Dose-dependent effect | COCCN(CC(O)Cn1c2ccccc2c2ccccc21)S(C)(=O)=O (stereo unspecified) |
| Dose-dependent effect | CS(=O)(=O)N(CC(O)Cn1c2ccccc2c2ccccc21)C1CCCC1 (stereo unspecified) |
| Dose-dependent effect | CS(=O)(=O)N(CC(O)Cn1c2ccccc2c2ccccc21)C1CC(F)(F)C1 (stereo unspecified) |
| Dose-dependent effect | CC(C)CN(CC(O)Cn1c2ccccc2c2ccccc21)S(C)(=O)=O (stereo unspecified) |
| Dose-dependent effect | CS(=O)(=O)N(CC(O)Cn1c2ccccc2c2ccccc21)C1CCCCC1 (stereo unspecified) |
| Dose-dependent effect | CS(=O)(=O)N(CC(O)Cn1c2ccccc2c2ccccc21)C1COC1 (stereo unspecified) |
| Dose-dependent effect | CCCN(CC(O)Cn1c2ccccc2c2ccccc21)S(C)(=O)=O (stereo unspecified) |
| Dose-dependent effect | CN(CC(O)Cn1c2ccccc2c2ccccc21)S(C)(=O)=O (stereo unspecified) |
| Dose-dependent effect | CS(=O)(=O)N(CC(O)Cn1c2ccccc2c2ccccc21)C1CCOCC1 (stereo unspecified) |
| Dose-dependent effect | CS(=O)(=O)N(Cc1ccccc1)CC(O)Cn1c2ccccc2c2ccccc21 (stereo unspecified) |
| Dose-dependent effect | CS(=O)(=O)N(CC(O)Cn1c2ccccc2c2ccccc21)C1CCC1 (stereo unspecified) |
| Dose-dependent effect | CS(=O)(=O)NCC(O)Cn1c2ccccc2c2ccccc21 (stereo unspecified) |
| Dose-dependent effect | CS(=O)(=O)N(CC(O)Cn1c2ccccc2c2ccccc21)C1CC1 (stereo unspecified) |
| Dose-dependent effect | CC(C)N(CC(O)Cn1c2ccccc2c2ccccc21)S(C)(=O)=O (stereo unspecified) |

Test system: not listed separately
Assay: Mean plasma residence time in po dosed ICR mouse
Assay type: ADME, organism-based
Settings: not given
Procedure, shortened: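 Male ICR mice dosed orally; plasma concentrations followed to derive mean plasma residence time (h).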

| SMILES | MRT [h] |
| --- | --- |
| O=S1(=O)NCCCN1CC(O)Cn1c2ccccc2c2ccccc21 (stereo unspecified) | 5.12 |
| O=S1(=O)CCCN1CC(O)Cn1c2ccccc2c2ccccc21 (stereo unspecified) | 7.63 |

The next lines start with the values.

| MRT [h] | SMILES |
| --- | --- |
| 3.01 | CN(CC(O)Cn1c2ccccc2c2ccccc21)S(C)(=O)=O (stereo unspecified) |
| 1.92 | CS(=O)(=O)NCC(O)Cn1c2ccccc2c2ccccc21 (stereo unspecified) |

Target: Voltage-gated inwardly rectifying potassium channel KCNH2 (Homo sapiens, UniProt Q12809)
Sequence (Q12809 whole entry): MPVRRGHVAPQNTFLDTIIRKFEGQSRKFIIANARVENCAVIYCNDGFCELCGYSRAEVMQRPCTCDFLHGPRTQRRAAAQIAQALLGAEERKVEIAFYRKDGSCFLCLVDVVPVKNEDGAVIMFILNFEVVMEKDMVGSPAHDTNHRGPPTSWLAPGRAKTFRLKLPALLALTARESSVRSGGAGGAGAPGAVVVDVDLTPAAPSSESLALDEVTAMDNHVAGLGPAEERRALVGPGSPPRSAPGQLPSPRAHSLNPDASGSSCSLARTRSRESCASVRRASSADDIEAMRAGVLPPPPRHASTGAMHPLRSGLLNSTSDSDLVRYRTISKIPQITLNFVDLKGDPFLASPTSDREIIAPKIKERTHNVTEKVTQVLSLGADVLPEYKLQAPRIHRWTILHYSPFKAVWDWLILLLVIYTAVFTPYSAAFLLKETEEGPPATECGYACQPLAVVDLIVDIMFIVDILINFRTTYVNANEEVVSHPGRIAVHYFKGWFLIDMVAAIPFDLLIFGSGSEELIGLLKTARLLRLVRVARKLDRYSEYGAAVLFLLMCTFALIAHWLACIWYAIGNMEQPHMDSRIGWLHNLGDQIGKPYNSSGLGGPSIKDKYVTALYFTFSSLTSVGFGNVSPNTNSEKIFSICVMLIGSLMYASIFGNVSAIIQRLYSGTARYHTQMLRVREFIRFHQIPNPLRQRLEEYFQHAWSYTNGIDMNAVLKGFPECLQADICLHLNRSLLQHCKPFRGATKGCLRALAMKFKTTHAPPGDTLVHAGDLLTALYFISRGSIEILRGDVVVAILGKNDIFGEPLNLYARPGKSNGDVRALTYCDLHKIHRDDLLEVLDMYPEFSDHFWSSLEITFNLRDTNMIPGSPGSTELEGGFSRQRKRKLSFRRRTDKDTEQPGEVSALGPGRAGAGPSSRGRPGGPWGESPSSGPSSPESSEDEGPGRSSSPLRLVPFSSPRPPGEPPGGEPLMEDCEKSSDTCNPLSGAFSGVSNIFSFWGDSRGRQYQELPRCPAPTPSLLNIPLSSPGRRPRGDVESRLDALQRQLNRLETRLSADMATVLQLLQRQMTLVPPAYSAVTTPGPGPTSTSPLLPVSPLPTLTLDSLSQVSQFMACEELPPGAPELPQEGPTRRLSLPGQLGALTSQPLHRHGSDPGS
Assay: Inhibition of human ERG
Settings: not given

| SMILES | inhibition (INH) |
| --- | --- |
| O=S1(=O)CCCN1CC(O)Cn1c2ccccc2c2ccccc21 (stereo unspecified) | Not Active |

Test system: Salmonella typhimurium
Assay: Genotoxicity in Salmonella typhimurium by Ames assay
Assay type: toxicity, organism-based
Settings: salmonella enterica subsp. enterica serovar typhimurium

| SMILES | Activity |
| --- | --- |
| O=S1(=O)CCCN1CC(O)Cn1c2ccccc2c2ccccc21 (stereo unspecified) | Non-toxic |

Test system: Mus musculus
Assay: Antidiabetic activity in diet-induced obese C57BL/6J mouse model assessed as reduction of glucose AUC at 100 mg/kg, qd for 7 days
Assay type: functional
Design: scale not given: the % may be the effect or the level left
Settings: not given
Procedure, shortened: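 Diet-induced obese C57BL/6J mice (25 weeks old, high-fat diet for 19 weeks) dosed 100 mg/kg once daily for 7 days, then given an oral glucose tolerance test; glucose clearance expressed as percent reduction in glucose AUC.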

| SMILES | Activity [%] |
| --- | --- |
| O=S1(=O)CCCN1CC(O)Cn1c2ccccc2c2ccccc21 (stereo unspecified) | 41 |
